Converted amounts (≈) assume the structure as drawn.
Assays:
[1] = system: Mycolicibacterium smegmatis; experiment: Antimycobacterial activity against Mycobacterium smegmatis MC2 155 after 72 hrs by broth microdilution method; assay type: functional; conditions: str. MC2 155, 72 h
Procedure, shortened: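 Strains were pre-grown in Middlebrook 7H11 with OADC. The microdilution assay ran in sealed 96-well plates at 37 °C and was read after 72 h for M. smegmatis mc²155 and after 7 days for M. bovis BCG.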

Acinetobacter baumannii = experiment: Antibacterial activity against Acinetobacter baumannii after 18 to 24 hrs by broth microdilution method; assay type: functional
Procedure, shortened: (§1)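 Broth microdilution per CLSI; compounds dissolved in DMSO at 10 mg/mL stock, serially diluted in Mueller Hinton Broth, mixed with equal volume of bacterial inoculum (final […]); incubated 37 °C for 18–24 h; MIC taken as lowest concentration preventing visible growth; duplicate determinations.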

Klebsiella pneumoniae = experiment: Antibacterial activity against Klebsiella pneumoniae after 18 to 24 hrs by broth microdilution method; assay type: functional; procedure, shortened: as §1
Escherichia coli = experiment: Antibacterial activity against Escherichia coli after 18 to 24 hrs by broth microdilution method; assay type: functional; procedure, shortened: as §1
[2] = system: Mycobacterium tuberculosis; experiment: Antimycobacterial activity against Mycobacterium tuberculosis H37Rv by twofold agar dilution method; assay type: functional
Procedure, shortened: (§2)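 Strains grown in Middlebrook 7H11 with OADC. Suspensions at McFarland 1 turbidity were diluted 1:10, 1:100 and 1:10,000 in Middlebrook 7H9. These were inoculated onto duplicate Middlebrook 7H11 plates containing serial concentrations of compound.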

[3] = system: Staphylococcus epidermidis; experiment: Antibacterial activity against Staphylococcus epidermidis after 18 to 24 hrs by broth microdilution method; assay type: functional; procedure, shortened: as §1
Pseudomonas aeruginosa = experiment: Antibacterial activity against Pseudomonas aeruginosa after 18 to 24 hrs by broth microdilution method; assay type: functional; procedure, shortened: as §1
[4] = system: Mycobacterium tuberculosis; experiment: Antimycobacterial activity against Mycobacterium tuberculosis H37Ra by twofold agar dilution method; assay type: functional; procedure, shortened: as §2
Candida albicans = experiment: Antifungal activity against Candida albicans after 48 hrs by NCCLS method; assay type: functional
Procedure, shortened: (§3)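 NCCLS yeast broth dilution; inocula from 48 h, 35 °C Sabouraud agar cultures diluted to 10⁶ CFU/mL; compounds from 10 mg/mL DMSO stock serially diluted in RPMI-1640, added to equal volume of fungal suspension in round-bottom microplates; incubated 35 °C for 48–72 h; MIC in duplicate.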

Enterobacter cloacae = experiment: Antibacterial activity against Enterobacter cloacae after 18 to 24 hrs by broth microdilution method; assay type: functional; procedure, shortened: as §1
Enterococcus faecalis = experiment: Antibacterial activity against Enterococcus faecalis after 18 to 24 hrs by broth microdilution method; assay type: functional; procedure, shortened: as §1
Staphylococcus aureus = experiment: Antibacterial activity against Staphylococcus aureus after 18 to 24 hrs by broth microdilution method; assay type: functional; procedure, shortened: as §1
Candida tropicalis = experiment: Antifungal activity against Candida tropicalis after 48 hrs by NCCLS method; assay type: functional; procedure, shortened: as §3
[5] = system: Stenotrophomonas maltophilia; experiment: Antibacterial activity against Stenotrophomonas maltophilia after 18 to 24 hrs by broth microdilution method; assay type: functional; procedure, shortened: as §1
[6] = Cytotoxicity against human MT4 cells after 96 hrs by MTT assay; assay type: cell-based
Procedure, shortened: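 Exponentially growing MT-4 cells (CD4+ T-cells carrying integrated HTLV-1) seeded at 1 × 10⁵ cells/mL in RPMI-1640 with 10% FCS, penicillin and streptomycin; exposed to serial compound dilutions at 37 °C, humidified 5% CO₂; viability read by MTT after 96 h; CC50 derived.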

Structure (SMILES)	MIC [1]	MIC (Acinetobacter baumannii)	MIC (Klebsiella pneumoniae)	MIC (Escherichia coli)	MIC [2]	MIC [3]	MIC (Pseudomonas aeruginosa)	MIC [4]	MIC (Candida albicans)	MIC (Enterobacter cloacae)	MIC (Enterococcus faecalis)	MIC (Staphylococcus aureus)	MIC (Candida tropicalis)	MIC [5]	CC50 at 96 h [6]
Cn1nnc2c3c(ccc21)c(=O)c(C(=O)O)cn3CC1CCC1	64 µg/mL (≈ 205 µM)	> 64 µg/mL	> 64 µg/mL	> 64 µg/mL	32 µg/mL (≈ 102 µM)	> 64 µg/mL	> 64 µg/mL	16 µg/mL (≈ 51.2 µM)	> 64 µg/mL	> 64 µg/mL	> 64 µg/mL	> 64 µg/mL	> 64 µg/mL	> 64 µg/mL	–
C=C(C)Cn1cc(C(=O)O)c(=O)c2ccc3c(nnn3C)c21	64 µg/mL (≈ 215 µM)	> 64 µg/mL	> 64 µg/mL	> 64 µg/mL	64 µg/mL (≈ 215 µM)	> 64 µg/mL	> 64 µg/mL	32 µg/mL (≈ 107 µM)	> 64 µg/mL	> 64 µg/mL	> 64 µg/mL	> 64 µg/mL	> 64 µg/mL	> 64 µg/mL	–
CCOC(=O)c1cn(C(C)(C)C)c2c(ccc3c2nnn3C)c1=O	16 µg/mL (≈ 48.7 µM)	> 64 µg/mL	> 64 µg/mL	> 64 µg/mL	32 µg/mL (≈ 97.5 µM)	> 64 µg/mL	> 64 µg/mL	4 µg/mL (≈ 12.2 µM)	> 64 µg/mL	> 64 µg/mL	> 64 µg/mL	> 64 µg/mL	> 64 µg/mL	> 64 µg/mL	–
Cn1cc(C(=O)O)c(=O)c2ccc3c(nnn3C)c21	5 µg/mL (≈ 19.4 µM)	> 64 µg/mL	> 64 µg/mL	> 64 µg/mL	0.5 µg/mL (≈ 1.94 µM)	> 64 µg/mL	> 64 µg/mL	0.5 µg/mL (≈ 1.94 µM)	> 64 µg/mL	> 64 µg/mL	> 64 µg/mL	> 64 µg/mL	> 64 µg/mL	> 64 µg/mL	> 100 µg/mL
CCOC(=O)c1cn(CC)c2c(ccc3c2nnn3Cc2ccccc2)c1=O	> 128 µg/mL	> 64 µg/mL	> 64 µg/mL	> 64 µg/mL	64 µg/mL (≈ 170 µM)	> 64 µg/mL	> 64 µg/mL	> 128 µg/mL	> 64 µg/mL	> 64 µg/mL	> 64 µg/mL	> 64 µg/mL	> 64 µg/mL	> 64 µg/mL	–
CN[C@@H]1[C@H](O[C@H]2[C@H](O[C@H]3[C@H](O)[C@@H](O)[C@H](N=C(N)N)[C@@H](O)[C@@H]3N=C(N)N)O[C@@H](C)[C@]2(O)C=O)O[C@@H](CO)[C@H](O)[C@H]1O [STREPTOMYCIN]	–	–	–	–	1 µg/mL (≈ 1.72 µM)	–	–	1 µg/mL (≈ 1.72 µM)	–	–	–	–	–	–	–
CCOC(=O)c1cn(CC2CCC2)c2c(ccc3c2nnn3C)c1=O	> 128 µg/mL	> 64 µg/mL	> 64 µg/mL	> 64 µg/mL	64 µg/mL (≈ 188 µM)	> 64 µg/mL	> 64 µg/mL	> 128 µg/mL	> 64 µg/mL	> 64 µg/mL	> 64 µg/mL	> 64 µg/mL	> 64 µg/mL	> 64 µg/mL	–
Cn1nnc2c3c(ccc21)c(=O)c(C(=O)O)cn3C(C)(C)C	32 µg/mL (≈ 107 µM)	> 64 µg/mL	> 64 µg/mL	> 64 µg/mL	16 µg/mL (≈ 53.3 µM)	> 64 µg/mL	> 64 µg/mL	8 µg/mL (≈ 26.6 µM)	> 64 µg/mL	> 64 µg/mL	> 64 µg/mL	> 64 µg/mL	> 64 µg/mL	> 64 µg/mL	> 100 µg/mL
C=C(C)Cn1cc(C(=O)OCC)c(=O)c2ccc3c(nnn3C)c21	> 128 µg/mL	> 64 µg/mL	> 64 µg/mL	> 64 µg/mL	64 µg/mL (≈ 196 µM)	> 64 µg/mL	> 64 µg/mL	> 128 µg/mL	> 64 µg/mL	> 64 µg/mL	> 64 µg/mL	> 64 µg/mL	> 64 µg/mL	> 64 µg/mL	–
CCOC(=O)c1cn(CC2CC2)c2c(ccc3c2nnn3C)c1=O	> 128 µg/mL	> 64 µg/mL	> 64 µg/mL	> 64 µg/mL	64 µg/mL (≈ 196 µM)	> 64 µg/mL	> 64 µg/mL	> 128 µg/mL	> 64 µg/mL	> 64 µg/mL	> 64 µg/mL	> 64 µg/mL	> 64 µg/mL	> 64 µg/mL	–
Cn1nnc2c3c(ccc21)c(=O)c(C(=O)O)cn3CC1CC1	64 µg/mL (≈ 215 µM)	> 64 µg/mL	> 64 µg/mL	> 64 µg/mL	32 µg/mL (≈ 107 µM)	> 64 µg/mL	> 64 µg/mL	16 µg/mL (≈ 53.6 µM)	> 64 µg/mL	> 64 µg/mL	> 64 µg/mL	> 64 µg/mL	> 64 µg/mL	> 64 µg/mL	–
CCn1cc(C(=O)O)c(=O)c2ccc3c(nnn3Cc3ccccc3)c21	64 µg/mL (≈ 184 µM)	> 64 µg/mL	> 64 µg/mL	> 64 µg/mL	64 µg/mL (≈ 184 µM)	> 64 µg/mL	> 64 µg/mL	8 µg/mL (≈ 23 µM)	> 64 µg/mL	> 64 µg/mL	> 64 µg/mL	> 64 µg/mL	> 64 µg/mL	> 64 µg/mL	–
CCCCn1cc(C(=O)O)c(=O)c2ccc3c(nnn3Cc3ccccc3)c21	> 128 µg/mL	> 64 µg/mL	> 64 µg/mL	> 64 µg/mL	64 µg/mL (≈ 170 µM)	> 64 µg/mL	> 64 µg/mL	64 µg/mL (≈ 170 µM)	> 64 µg/mL	> 64 µg/mL	> 64 µg/mL	> 64 µg/mL	> 64 µg/mL	> 64 µg/mL	–
CCCCn1cc(C(=O)OCC)c(=O)c2ccc3c(nnn3Cc3ccccc3)c21	> 128 µg/mL	> 64 µg/mL	> 64 µg/mL	> 64 µg/mL	64 µg/mL (≈ 158 µM)	> 64 µg/mL	> 64 µg/mL	32 µg/mL (≈ 79.1 µM)	> 64 µg/mL	> 64 µg/mL	> 64 µg/mL	> 64 µg/mL	> 64 µg/mL	> 64 µg/mL	–
Cn1cc(C(=O)O)c(=O)c2ccc3c(nnn3Cc3ccccc3)c21	32 µg/mL (≈ 95.7 µM)	> 64 µg/mL	> 64 µg/mL	> 64 µg/mL	8 µg/mL (≈ 23.9 µM)	> 64 µg/mL	> 64 µg/mL	4 µg/mL (≈ 12 µM)	> 64 µg/mL	> 64 µg/mL	> 64 µg/mL	> 64 µg/mL	> 64 µg/mL	> 64 µg/mL	> 100 µg/mL
C=CCn1cc(C(=O)OCC)c(=O)c2ccc3c(nnn3Cc3ccccc3)c21	> 128 µg/mL	> 64 µg/mL	> 64 µg/mL	> 64 µg/mL	64 µg/mL (≈ 165 µM)	> 64 µg/mL	> 64 µg/mL	> 128 µg/mL	> 64 µg/mL	> 64 µg/mL	> 64 µg/mL	> 64 µg/mL	> 64 µg/mL	> 64 µg/mL	–
CCOC(=O)c1cn(C)c2c(ccc3c2nnn3Cc2ccccc2)c1=O	> 128 µg/mL	> 64 µg/mL	> 64 µg/mL	> 64 µg/mL	64 µg/mL (≈ 177 µM)	> 64 µg/mL	> 64 µg/mL	> 128 µg/mL	> 64 µg/mL	> 64 µg/mL	> 64 µg/mL	> 64 µg/mL	> 64 µg/mL	> 64 µg/mL	–
O=C(O)c1cn(C2CC2)c2cc(N3CCNCC3)c(F)cc2c1=O [CIPROFLOXACIN]	0.125 µg/mL (≈ 0.377 µM)	–	–	–	0.5 µg/mL (≈ 1.51 µM)	–	–	0.5 µg/mL (≈ 1.51 µM)	–	–	–	–	–	–	–
C=CCn1cc(C(=O)O)c(=O)c2ccc3c(nnn3Cc3ccccc3)c21	> 128 µg/mL	> 64 µg/mL	> 64 µg/mL	> 64 µg/mL	64 µg/mL (≈ 178 µM)	> 64 µg/mL	> 64 µg/mL	4 µg/mL (≈ 11.1 µM)	> 64 µg/mL	> 64 µg/mL	> 64 µg/mL	> 64 µg/mL	> 64 µg/mL	> 64 µg/mL	–
CC[C@@H](CO)NCCN[C@@H](CC)CO [ETHAMBUTOL]	0.5 µg/mL (≈ 2.45 µM)	–	–	–	5 µg/mL (≈ 24.5 µM)	–	–	4 µg/mL (≈ 19.6 µM)	–	–	–	–	–	–	–
CO[C@H]1/C=C/O[C@@]2(C)Oc3c(C)c(O)c4c(O)c(c(/C=N/N5CCN(C)CC5)c(O)c4c3C2=O)NC(=O)/C(C)=C\C=C\[C@H](C)[C@H](O)[C@@H](C)[C@@H](O)[C@@H](C)[C@H](OC(C)=O)[C@@H]1C [RIFAMPIN]	8 µg/mL (≈ 9.72 µM)	–	–	–	< 0.5 µg/mL	–	–	≤ 0.06 µg/mL	–	–	–	–	–	–	–
